These results are taken from ChEMBL document CHEMBL3352177, “C-glycoside mimetics inhibit glioma stem cell proliferation, migration, and invasion” (J Med Chem, 2014).

One experiment has as its system DU-145. In words: Antiproliferative activity against human DU145 cells after 48 to 72 hrs by MTT assay. It counts as functional, cell-based. The method in brief:
(§1)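 MTT assay read 48 and 72 h after compound addition. Cell lines grown in DMEM with 10% heat-inactivated FCS, 2 mM L-glutamine, 1 mM sodium pyruvate; GBM stem cells grown as nonadherent neurospheres. IC50 by Hill equation fit; ≥3 independent experiments, each point repeated six times.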
For orientation: Formazan colour is commonly taken as a measure of viable cells.

Experiment [1] is described as follows: Antiproliferative activity against mouse B16F10 cells after 48 to 72 hrs by MTT assay. It counts as functional, cell-based. Conditions: B16-F10. The essentials: as §1
Another experiment concerns MDA-MB-231. In words: Antiproliferative activity against human MDA-MB-231 cells after 48 to 72 hrs by MTT assay. In kind it is functional, cell-based. The essentials:
as §1

A short description of experiment [2]: Antiproliferative activity against human HuH7 cells after 48 to 72 hrs by MTT assay. It counts as functional, cell-based. The following applies: Huh-7. The method in brief:
as §1

For another experiment, the system named is A-431. In words: Antiproliferative activity against human A431 cells after 48 to 72 hrs by MTT assay. In kind it is functional, cell-based. The method in brief: as §1
Experiment [3] in a line: Antiproliferative activity against human Gli7 cells after 48 to 72 hrs by MTT assay. It counts as functional, cell-based. The method in brief: as §1
The test system of another experiment is MDA-MB-435. In words: Antiproliferative activity against human MDA-MB-435 cells after 48 to 72 hrs by MTT assay. It counts as functional, cell-based. The method in brief:
as §1

The subject of a further experiment is SNB-75. In words: Antiproliferative activity against human SNB75 cells after 48 to 72 hrs by MTT assay. In kind it is functional, cell-based. The method in brief:
as §1

Experiment [4] can be described thus: Antiproliferative activity against human Gli4F11 cells after 48 to 72 hrs by MTT assay.
The nature of experiment [5]: Antiproliferative activity against human Caco2 cells after 48 to 72 hrs by MTT assay. It counts as functional, cell-based. Conditions: Caco-2. The method in brief: as §1
The next experiment deals with C6. In words: Antiproliferative activity against rat C6 cells after 48 to 72 hrs by MTT assay. It counts as functional, cell-based. The method in brief:
as §1

Bounds are passed on as bounds.

By IC50 is commonly meant the concentration at which inhibition is half-maximal. Low values mean greater potency in that assay, high ones weaker potency in that assay. Take `CC1(C)O[C@@H]2[C@H](O1)[C@@H](O)[P@@](=O)(c1ccccc1)O[C@@H]2[C@H]1COC(C)(C)O1`: the IC50 in the experiment on DU-145 is more than 100 µM; in experiment [1], 10.4 µM; with MDA-MB-231, 5.6 µM; in experiment [2] it was more than 100 µM; with A-431, 0.77 µM; in [3] it was 5.81 µM. In addition, the half-maximal inhibitory concentration (IC50) with MDA-MB-435 is 11.6 µM; with SNB-75, 16.1 µM; in [4] it was 11.4 µM; in [5] it was more than 100 µM; with C6 it was more than 100 µM.

Consider `CC1(C)O[C@H]2[C@@H]([C@H]3COC(C)(C)O3)O[P@](=O)(c3ccccc3)[C@@H](Oc3ccc([N+](=O)[O-])c([N+](=O)[O-])c3)[C@H]2O1`, for which the 50% inhibitory concentration (IC50) is more than 100 µM in the experiment on DU-145; 2.59 µM in [1]; 6.35 µM in the experiment with MDA-MB-231; 23.8 µM in experiment [2]; 0.84 µM with A-431; 1.93 µM in [3]. The 50% inhibitory concentration (IC50) in the experiment on MDA-MB-435 is 2.66 µM; in the experiment with SNB-75, 6.99 µM; in [4], 2.87 µM; in [5], more than 100 µM; in the experiment with C6 it was 9.44 µM.

`CC1(C)O[C@@H]2[C@H](O1)[C@@H](N)[P@](=O)(c1ccccc1)O[C@@H]2[C@H]1COC(C)(C)O1`: the IC50 is more than 100 µM in the experiment on DU-145; 1.02 µM in experiment [1]; 4.15 µM with MDA-MB-231; 16.3 µM in [2]; more than 100 µM with A-431; 1.29 µM in [3]. Besides, the IC50 in the experiment with MDA-MB-435 is 1.16 µM; in the experiment on SNB-75 it was 2.96 µM; in [4], 1.37 µM; in experiment [5], more than 100 µM; with C6, 24.4 µM.

As to `CC(=O)N[C@@H]1[C@H]2OC(C)(C)O[C@H]2[C@@H]([C@H]2COC(C)(C)O2)O[P@@]1(=O)c1ccccc1`, the IC50 in the experiment on DU-145 came to 31.2 µM; in [1] it was 14.9 µM; in the experiment on MDA-MB-231 it was 23.2 µM; in [2], 21.9 µM; in the experiment on A-431 it was 0.13 µM; in experiment [3], 0.5 µM. Further, the IC50 is 9.61 µM in the experiment on MDA-MB-435; 0.65 µM in the experiment with SNB-75; 0.54 µM in experiment [4]; 36 µM in [5]; 0.65 µM in the experiment on C6.

Take `CC1(C)O[C@H]2[C@@H]([C@H]3COC(C)(C)O3)O[P@](=O)(c3ccccc3)[C@@H](Oc3ccc(N)cc3)[C@H]2O1`: the IC50 in the experiment on DU-145 is more than 100 µM; in experiment [1], 4.69 µM; with MDA-MB-231 it was 4.82 µM; in experiment [2], 23.6 µM; in the experiment on A-431, more than 100 µM; in [3], 1.77 µM. For the same compound, the IC50 was 3.36 µM in the experiment on MDA-MB-435; 6.23 µM in the experiment with SNB-75; 2.98 µM in experiment [4]; more than 100 µM in experiment [5]; 9.35 µM in the experiment with C6.

For `CC1(C)O[C@H]2[C@@H]([C@H]3COC(C)(C)O3)O[P@](=O)(c3ccccc3)[C@@H](OC(=O)c3ccccc3)[C@H]2O1`, the IC50 with DU-145 was more than 100 µM; in experiment [1] it was 13.5 µM; in the experiment on MDA-MB-231, 1.16 µM; in experiment [2], more than 100 µM; in the experiment with A-431, 4.35 µM; in experiment [3], 1.93 µM. Also, the half-inhibitory concentration (IC50) with MDA-MB-435 is 0.66 µM; in the experiment with SNB-75, 9.54 µM; in experiment [4], 3.22 µM; in experiment [5], more than 100 µM; in the experiment on C6, 8.51 µM.

In the case of `CC1(C)O[C@H]2[C@@H]([C@H]3COC(C)(C)O3)O[P@@](=O)(c3ccccc3)[C@@H](O)[C@H]2O1`, the IC50 was more than 100 µM in the experiment on DU-145; 10.2 µM in experiment [1]; 6.08 µM in the experiment on MDA-MB-231; more than 100 µM in experiment [2]; 0.98 µM with A-431; 3.72 µM in [3]. The IC50 is 11 µM in the experiment on MDA-MB-435; 13.4 µM in the experiment on SNB-75; 8.56 µM in [4]; more than 100 µM in [5]; more than 100 µM in the experiment with C6.

On to `Cc1ccc(S(=O)(=O)O[C@H]2[C@H]3OC(C)(C)O[C@H]3[C@@H]([C@H]3COC(C)(C)O3)O[P@]2(=O)c2ccccc2)cc1`, for which the IC50 in the experiment on DU-145 is more than 100 µM; in experiment [1], 1.64 µM; in the experiment with MDA-MB-231, 2.66 µM; in [2], more than 100 µM; with A-431, 4.44 µM; in experiment [3], 2.8 µM. In addition, the IC50 in the experiment on MDA-MB-435 is 4.02 µM; in the experiment with SNB-75, 9.42 µM; in [4] it was 5.41 µM; in [5] it was more than 100 µM; with C6, 6.99 µM.

Take `CC1(C)O[C@H]2[C@@H]([C@H]3COC(C)(C)O3)O[P@](=O)(c3ccccc3)[C@@H](OS(C)(=O)=O)[C@H]2O1`: the IC50 in the experiment on DU-145 was more than 100 µM; in experiment [1] it was 2.08 µM; with MDA-MB-231, 3.45 µM; in experiment [2] it was 24 µM; in the experiment with A-431, 4.85 µM; in [3] it was 2.71 µM. In addition, the IC50 in the experiment with MDA-MB-435 was 1.96 µM; with SNB-75, 6.28 µM; in [4] it was 6.81 µM; in experiment [5], more than 100 µM; with C6, 1.11 µM.

Consider `Cc1ccc(N[C@@H]2[C@H]3OC(C)(C)O[C@H]3[C@@H]([C@H]3COC(C)(C)O3)O[P@@]2(=O)c2ccccc2)cc1`, for which the IC50 in the experiment with DU-145 was more than 100 µM; in [1], 2.02 µM; with MDA-MB-231, 3.72 µM; in experiment [2], 23.6 µM; in the experiment on A-431, 4.67 µM; in [3], 2.8 µM. Moreover, the 50% inhibitory concentration (IC50) with MDA-MB-435 was 2.65 µM; in the experiment with SNB-75 it was 5.37 µM; in experiment [4], 5.55 µM; in [5], more than 100 µM; in the experiment with C6, 5.5 µM.

For `CC1(C)O[C@H]2[C@@H]([C@H]3COC(C)(C)O3)O[P@](=O)(c3ccccc3)[C@@H](O)[C@H]2O1`, the IC50 in the experiment with DU-145 was more than 100 µM; in experiment [1], 9.95 µM; with MDA-MB-231, 9.37 µM; in experiment [2], more than 100 µM; in the experiment with A-431, 1.11 µM; in [3], 3.16 µM. The IC50 in the experiment on MDA-MB-435 was 16.6 µM; in the experiment with SNB-75, 14.3 µM; in experiment [4], 38.4 µM; in [5], more than 100 µM; in the experiment with C6 it was 0.5 µM.

Turning to `CCCC[P@@]1(=O)O[C@H]([C@H]2COC(C)(C)O2)[C@@H]2OC(C)(C)O[C@@H]2[C@@H]1O`, the IC50 with DU-145 is more than 100 µM; in experiment [1], more than 100 µM; with MDA-MB-231 it was more than 100 µM; in experiment [2] it was more than 100 µM; in the experiment with A-431, 0.55 µM; in [3] it was 2.88 µM. For the same compound, the IC50 in the experiment on MDA-MB-435 is more than 100 µM; in the experiment with SNB-75, 6.21 µM; in experiment [4], 6.12 µM; in experiment [5] it was more than 100 µM; in the experiment on C6 it was 8.62 µM.

For the compound `CC1(C)O[C@H]2[C@@H]([C@H]3COC(C)(C)O3)O[P@](=O)(c3ccccc3)[C@@H](Oc3ccc([N+](=O)[O-])cc3)[C@H]2O1`, the half-maximal inhibitory concentration (IC50) in the experiment with DU-145 is more than 100 µM; in experiment [1], more than 100 µM; in the experiment on MDA-MB-231 it was more than 100 µM; in experiment [2], more than 100 µM; in the experiment with A-431, 2.02 µM; in [3] it was 2.07 µM. Further, the IC50 is more than 100 µM with MDA-MB-435; 3.11 µM with SNB-75; 3.91 µM in experiment [4]; more than 100 µM in [5]; 31.4 µM with C6.

For the compound `CC(=O)O[C@H]1[C@H]2OC(C)(C)O[C@H]2[C@@H]([C@H]2COC(C)(C)O2)O[P@]1(=O)c1ccccc1`, the IC50 in the experiment with DU-145 was more than 100 µM; in experiment [1], more than 100 µM; in the experiment on MDA-MB-231, more than 100 µM; in experiment [2] it was more than 100 µM; in the experiment with A-431, more than 100 µM; in experiment [3], 3.62 µM. The IC50 was more than 100 µM in the experiment on MDA-MB-435; 1.37 µM in the experiment on SNB-75; 8.76 µM in [4]; more than 100 µM in experiment [5]; 10.2 µM with C6.

As to `CC1(C)O[C@@H]2[C@H](O1)[C@@H](Nc1ccccc1)[P@](=O)(c1ccccc1)O[C@@H]2[C@H]1COC(C)(C)O1`, the IC50 is more than 100 µM with DU-145; 1.96 µM in experiment [1]; 3.83 µM with MDA-MB-231; 24.2 µM in [2]; 1.26 µM in the experiment with A-431; 1.82 µM in experiment [3]. The IC50 in the experiment with MDA-MB-435 was 2.48 µM; in the experiment with SNB-75, 9.99 µM; in experiment [4], 2.68 µM; in experiment [5], more than 100 µM; with C6, 10.3 µM.

For the compound `CC1(C)O[C@@H]2[C@H](O1)[C@@H](NCc1ccccc1)[P@](=O)(c1ccccc1)O[C@@H]2[C@H]1COC(C)(C)O1`, the IC50 is more than 100 µM in the experiment on DU-145; 2.05 µM in [1]; 4.17 µM in the experiment with MDA-MB-231; 23.8 µM in experiment [2]; 4.7 µM in the experiment with A-431; 4.62 µM in [3]. Further, the half-maximal inhibitory concentration (IC50) is 3.99 µM in the experiment on MDA-MB-435; 5.16 µM in the experiment with SNB-75; 2.79 µM in experiment [4]; more than 100 µM in experiment [5]; 14.8 µM in the experiment on C6.
